# An excerpt weighted towards active compounds, which were near 2.9% of everything screened.
# TRPC4 potent: positive allosteric modulators of TRPC4, primary screen, cell-based, mouse TRPC4beta, HEK293 mu-opioid, Fluo-4 calcium | B-score at 10 µM | Short transient receptor potential channel 4 (Mus musculus), Q9QUQ5 | AID 2227, 2009 | 310,000 compounds, 0.42% hits | DAMGO EC20, Fluo-4 Ca2+ flux; active compounds read high;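 active = B-score of calcium response area above 5 SD of library B-scores, with initial fluorescence ratio within 5 SD of library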;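 also: B-score of integrated fluorescence ratio over time as area under calcium response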
# Target sequence (Q9QUQ5 whole entry, looked up): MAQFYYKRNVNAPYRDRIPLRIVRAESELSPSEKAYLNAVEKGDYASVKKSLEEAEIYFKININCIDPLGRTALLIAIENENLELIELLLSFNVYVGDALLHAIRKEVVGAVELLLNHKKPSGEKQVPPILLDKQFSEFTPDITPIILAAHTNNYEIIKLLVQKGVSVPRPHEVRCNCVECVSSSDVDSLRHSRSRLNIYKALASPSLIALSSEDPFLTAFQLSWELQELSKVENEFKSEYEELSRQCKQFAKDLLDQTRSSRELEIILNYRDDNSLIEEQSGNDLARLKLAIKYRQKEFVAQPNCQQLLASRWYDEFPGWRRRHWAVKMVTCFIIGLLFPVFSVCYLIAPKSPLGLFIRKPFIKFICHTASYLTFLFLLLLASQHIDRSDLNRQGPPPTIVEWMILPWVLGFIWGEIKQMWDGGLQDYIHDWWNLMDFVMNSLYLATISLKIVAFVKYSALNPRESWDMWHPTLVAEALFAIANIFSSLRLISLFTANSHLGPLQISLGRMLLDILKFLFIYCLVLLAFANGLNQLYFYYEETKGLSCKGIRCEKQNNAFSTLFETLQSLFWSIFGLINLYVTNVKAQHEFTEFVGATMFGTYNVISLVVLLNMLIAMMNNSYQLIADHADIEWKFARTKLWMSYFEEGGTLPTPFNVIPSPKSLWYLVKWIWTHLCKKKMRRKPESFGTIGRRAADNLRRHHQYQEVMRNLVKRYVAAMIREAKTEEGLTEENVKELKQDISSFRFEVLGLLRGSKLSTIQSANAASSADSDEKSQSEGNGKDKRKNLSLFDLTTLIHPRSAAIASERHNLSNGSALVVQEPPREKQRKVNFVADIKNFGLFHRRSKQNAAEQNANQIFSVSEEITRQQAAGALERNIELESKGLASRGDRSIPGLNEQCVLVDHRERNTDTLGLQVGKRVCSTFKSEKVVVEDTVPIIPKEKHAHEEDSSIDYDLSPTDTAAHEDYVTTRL
# TRPC6 inh: mouse TRPC6 channel inhibitors, primary screen, cell-based, HEK293, membrane potential dye. Short transient receptor potential channel 6 (Mus musculus), Q61143. ACh-evoked depolarization; active compounds read low. B-score at 10 µM. 310,000 compounds, 1.1% hits. AID 2553, 2010;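 active = B-score under library mean minus 3 SD, initial fluorescence not abnormally high, positive integrated signal ratio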;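 also: B-score derived from integrated fluorescence ratio over the kinetic read; more negative B-score means stronger inhibition of depolarization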
# TRPC4 block: inhibitors of mouse TRPC4 channel, primary screen, Fluo4 calcium, HEK293 TRPC4beta/mu-opioid cells | Short transient receptor potential channel 4 (Mus musculus), Q9QUQ5 | DAMGO-evoked Fluo4 calcium flux; active compounds read low | B-score at 10 µM | 300,000 compounds, 0.39% hits | AID 2247, 2010;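 active = B-score over 3 SD under the library average, no early fluorescence shift, positive overall ratio signal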
#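 material = TRPC4beta/mu-opioid receptor HEK293 cell line | probe or stimulus = sequential submaximal and maximal DAMGO stimulation | compound dosing = one concentration per compound | measured by = Fluo4 Ca2+ flux fluorescence | evaluation = integrated fluorescence ratio relative to baseline, converted to per-well B score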
# Kir21 inh: inhibitors of mouse Kir2.1 inward-rectifier potassium channel | Inward rectifier potassium channel 2 (Mus musculus), P35561 | HEK293-Kir2.1, FluxOR thallium flux fluorescence; active compounds read low | B-score at 10 µM | 310,000 compounds, 0.85% hits;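 active = fluorescence ratio B-score at or below minus 3 SD of library scores, with starting-brightness B-score within 2 SD, cut at about -4.2 in these data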;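 also: channel flux triggered by added potassium and thallium sulfate stimulus; B-score of peak minus minimum fluorescence over baseline after thallium stimulus; more negative B-score means stronger Kir2.1 block with less thallium influx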
# TRPC4 act: activators of mouse TRPC4 channel, primary screen, Fluo4 calcium, HEK293 TRPC4beta/mu-opioid cells; Fluo4 calcium fluorescence; active compounds read high; Short transient receptor potential channel 4 (Mus musculus), Q9QUQ5; 310,000 compounds, 0.49% hits; B-score at 10 µM;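 active = B-score above 5 SD of library B-scores, and initial fluorescence ratio not above library mean plus 5 SD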;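 also: positive B-score marks a calcium rise read as TRPC4 activation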
#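 Assay system – TRPC4beta and mu-opioid receptor HEK293 stable cells · Measured by – Fluo4 fluorescence, kinetic · Schedule – dye loading 45 min room temperature, 110 s kinetic read · Read-out – B-scored integrated calcium fluorescence ratio · Controls – buffer and maximal DAMGO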
# TRPC6 act: mouse TRPC6 channel activators, primary screen, cell-based, HEK293, membrane potential dye; Short transient receptor potential channel 6 (Mus musculus), Q61143; HEK293-TRPC6 membrane potential dye fluorescence; active compounds read high; 310,000 compounds, 0.13% hits; B-score at 10 µM;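 active = B-score of the integrated fluorescence ratio above library mean plus 3 SD, and starting fluorescence ratio within library mean plus 5 SD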;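 also: higher score means more depolarization so channel activation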
# TRPC4 spec 2: second check of whether TRPC6 inhibitors also affect mouse TRPC4; HEK293 TRPC4/MOR, membrane potential dye fluorescence; channel activated by saturating DAMGO dose; 920 compounds, 42% hits; inhibition, % at 10 µM; AID 2776; shares compounds with TRPC6 inh;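 active = compounds whose fluorescence signal differed from control wells by over 3 SD, either direction, in both duplicate plates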
# TRPC4 spec: mouse TRPC4 modulation by TRPC6 hits, confirmation, selectivity assay for TRPC6 inhibitor project, cell-based, HEK293 TRPC4/mu-opioid, membrane potential dye; shares compounds with TRPC6 inh; membrane potential fluorescence; activity change, negative = inhibition, % at 10 µM; 920 compounds, 61% hits;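 active = rise or fall in signal beyond 3 SD of buffer-only wells in both replicate plates, either sign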;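 also: integrated kinetic ratio of fluorescence range over baseline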
# HEK293 MPD ctr 2-1: nonspecific membrane potential effects, parental HEK293, confirmation, counter-screen for TRPC6 inhibitor project, cell-based, second counter screen. AID 2779, 2010. shares compounds with TRPC6 inh. 920 compounds, 31% hits. signal change vs control, % at 10 µM. parental HEK293 membrane potential dye fluorescence; maximal acetylcholine challenge after compound addition;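 active = membrane potential signal moving either way by over 3 SD of the maximum-effect control, in both duplicate plates, meaning non-specific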
# HEK293 MPD ctr-1: membrane potential modulation in parental HEK293, confirmation, counter-screen for TRPC6 inhibitor project, cell-based; shares compounds with TRPC6 inh; parental HEK293 membrane potential dye fluorescence; membrane potential signal change, % at 10 µM; 920 compounds, 60% hits; AID 2780, 2010;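 active = membrane potential signal shifting up or down by more than 3 SD of buffer-only wells, on both duplicate plates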
# HEK293 MPD ctr-2: parental HEK293 membrane potential modulation, confirmation, counter-screen for TRPC6 modulator project, cell-based; membrane potential dye fluorescence; 2,400 compounds, 51% hits; shares compounds with TRPC6 inh; AID 488924, 2010; membrane potential signal change, % at 10 µM;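 active = membrane potential signal moves up or down beyond 5 SD from buffer-only wells, on both duplicate plates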
# HEK293 MPD ctr 2-2: parental HEK293 nonspecific activity of TRPC6 modulators, second screen | inhibition, % at 10 µM | shares compounds with TRPC6 inh | AID 488926 | membrane potential dye fluorescence; after compound, maximal acetylcholine stimulation | 2,400 compounds, 14% hits;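 active = membrane potential signal drops by more than 5 SD from the mean control signal, in both duplicate plates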;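 also: plate controls were acetylcholine ECmax control wells for no effect and buffer only wells for full effect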
# TRPC4/MOR mod: TRPC4 modulation by TRPC6 hit compounds, confirmation, selectivity assay for TRPC6 modulator project, cell-based, HEK293 TRPC4/mu-opioid, membrane potential dye, mouse; 2,400 compounds, 69% hits; AID 488927, 2010; percent change from control (negative = decrease, positive = increase), % at 10 µM; shares compounds with TRPC6 inh; membrane potential fluorescence;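 active = membrane potential signal moved up or down beyond 5 SD of buffer control wells, in both duplicate plates, actives on both sides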;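 also: plate controls were assay buffer wells for no effect and DAMGO maximal-effect wells for full effect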
# TRPC4 ctr inh 2: mouse TRPC4 off-target activity of TRPC6 modulators, second screen; shares compounds with TRPC6 inh; HEK293 TRPC4/mu-opioid, membrane potential dye fluorescence; stimulated with maximal-effect DAMGO; inhibition, % at 10 µM; 2,400 compounds, 55% hits; AID 488928;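 active = drop in membrane potential signal beyond 5 SD of the control wells in both duplicate plates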;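 also: TRPC4 counter screen for TRPC6 hits run under conditions tuned for TRPC6 not TRPC4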
# TRPC6 inh conf: mouse TRPC6 channel inhibitors, confirmation, HEK293 cells, membrane potential dye, duplicate; shares compounds with TRPC6 inh; ACh-evoked depolarization; inhibition, % at 10 µM; 3,300 compounds, 43% hits; AID 488960, 2010;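 active = fluorescence ratio falls more than 5 SD below the full-stimulation control mean, in both duplicate runs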;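 also: integrated fluorescence ratio of peak minus minimum over baseline after agonist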
# TRPC6 act conf: mouse TRPC6 channel activators, confirmation, HEK293 cells, membrane potential dye, duplicate; 2,800 compounds, 11% hits; activation, % at 10 µM; shares compounds with TRPC6 inh; HEK293-TRPC6 membrane potential dye fluorescence, FDSS;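 active = ratio signal rise beyond 5 SD above unstimulated control wells' mean, seen in both duplicate runs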;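 also: plate controls were buffer EC0 wells for no effect and acetylcholine ECmax response for full effect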
# The depositor's hits bear a star; i = inactive; · = not tested or not shown.
SMILES,TRPC4 potent,TRPC6 inh,TRPC4 block,Kir21 inh,TRPC4 act,TRPC6 act,HEK293 MPD ctr-2,HEK293 MPD ctr 2-2,TRPC4/MOR mod,TRPC4 ctr inh 2,TRPC6 inh conf,TRPC6 act conf,others
Cn1c(SCC(=O)N2CCCc3ccccc32)nc2cccnc21,i,i,i,-0.98,i,i,·,·,·,·,·,·,
NCC(O)(c1ccc(Cl)cc1)c1ccc(Cl)cc1,i,-6.3*,i,-3.1,i,i,i,i,i,40%*,i,i,
CC(C)(C)NCc1cc(Br)ccc1OCc1cccs1,i,-11*,i,-4.8*,i,i,·,·,·,·,99%*,·,TRPC4 spec 2=39%*;TRPC4 spec=64%*;HEK293 MPD ctr 2-1=i;HEK293 MPD ctr-1=36%*
COc1ccc(S(=O)(=O)Nc2noc3ccccc23)cc1,i,-6.7*,i,2.3,i,i,·,·,·,·,i,i,TRPC4 spec 2=i;TRPC4 spec=i;HEK293 MPD ctr 2-1=i;HEK293 MPD ctr-1=i
CCOC(=O)N1CCC(NC2CCCCCCC2)CC1,i,-8.5*,i,-0.37,i,i,·,·,·,·,i,·,TRPC4 spec 2=i;TRPC4 spec=i;HEK293 MPD ctr 2-1=i;HEK293 MPD ctr-1=3.0%*
Oc1ccc(-c2csc(-c3cccnc3)n2)cc1O,i,i,i,0.2,i,i,·,·,·,·,·,·,
Cc1c(C=O)cnn1CCC(=O)O,i,i,i,1.9,i,i,·,·,·,·,·,·,
Cc1cc(S(=O)(=O)Nc2ccc(C(=O)NCC(c3ccco3)N3CCCCC3)cc2)ccc1F (stereo not drawn),i,i,i,-1.1,i,i,·,·,·,·,·,·,
CCCCCC(=O)Nc1cc(N(C)C)nc2ccccc12,i,-5.4*,i,-0.37,i,i,i,i,-10%*,48%*,i,i,
CCn1c2ccc(F)cc2c2nnc(SCCN3CCCCC3)nc21,i,-5.8*,i,-0.28,i,i,-78%*,i,36%*,80%*,i,i,
O=C(c1ccc(Cn2cc(Cl)cn2)o1)N1CCN(Cc2ccc3c(c2)OCO3)CC1,i,-5.7*,i,0.19,i,i,98%*,i,18%*,i,40%*,·,
CC(/C=N/n1c(-c2n[nH]c3c2CCC3)n[nH]c1=S)=C\c1ccco1,i,-8.4*,i,1.2,i,i,·,·,·,·,70%*,i,TRPC4 spec 2=i;TRPC4 spec=i;HEK293 MPD ctr 2-1=-11%*;HEK293 MPD ctr-1=i
COC(=O)CCCn1nc(NC(=O)c2ccco2)cc1C,i,i,i,0.68,i,i,·,·,·,·,·,·,
COc1cc(N2CCCC2)c(OC)cc1C=O,i,-7.9*,i,1.8,i,i,·,·,·,·,i,i,TRPC4 spec 2=i;TRPC4 spec=i;HEK293 MPD ctr 2-1=250%*;HEK293 MPD ctr-1=i
OCCCCCN=c1cc(-c2ccccc2)oc2ccc(Cl)cc12,i,-8*,i,-0.47,i,i,·,·,·,·,74%*,i,TRPC4 spec 2=57%*;TRPC4 spec=-26%*;HEK293 MPD ctr 2-1=31%*;HEK293 MPD ctr-1=-432%*
CN1Cc2cccc3c2C(Cc2ccccc2S3)C1 (stereo not drawn),i,i,i,-1.6,i,i,·,·,·,·,·,·,
CN1CCN(C(=O)C23CC4CC(CC(C4)C2)C3)CC1,i,i,i,0.66,i,i,·,·,·,·,·,·,
Cc1ccc(C)c(S(=O)(=O)N2CCN(C(=O)c3ccnn3C)CC2)c1,i,i,i,-0.87,i,i,·,·,·,·,·,·,
Cc1ccc(C(=O)c2c3ccc(C(F)(F)F)cc3[n+]([O-])n2CCCN)cc1,i,-8.1*,i,0.21,i,i,·,·,·,·,76%*,i,TRPC4 spec 2=50%*;TRPC4 spec=-12%*;HEK293 MPD ctr 2-1=i;HEK293 MPD ctr-1=-158%*
COc1ccc(S(=O)(=O)N2CCOC2CNC(=O)C(=O)NCc2ccc3c(c2)OCO3)cc1 (stereo not drawn),i,i,i,0.56,i,i,·,·,·,·,·,·,

# Compound activity: PubChem, Johns Hopkins Ion Channel Center
